Laboratory results from publication PMC5884419 (European journal of pharmaceutical sciences : official …, 2018).
Like-named read-outs stand apart in the source and are kept apart here. Marks after values point to notes of the source that are not given here.

Assays:
ABCB1 = details: ref Hugger et al., 2002, cited from earlier work
[1] = tolerability of co-injected pharmacologic dose of unlabeled Ko143; type: in vivo; details: wild-type mice, 10 mg/kg i.v. co-injected with radiotracer
[2] = plasma concentration after i.v. administration; type: in vivo, mice; details: mouse, iv, 10 mg/kg
[3] = mice, 1 h after i.v. 10 mg/kg; ref Zhang et al., 2011; cited from earlier work
[4] = rat plasma; ref Liu et al., 2014; cited from earlier work
Abcb1a/b [5] = biological target: T1, Abcb1a/b (Mus musculus, UniProt P21447); details: Abcb1a/b^(-/-) and Abcb1a/b^(-/-)Abcg2^(-/-) mice; ref Liu et al., 2012; cited from earlier work
T1 sequence (P21447 whole entry): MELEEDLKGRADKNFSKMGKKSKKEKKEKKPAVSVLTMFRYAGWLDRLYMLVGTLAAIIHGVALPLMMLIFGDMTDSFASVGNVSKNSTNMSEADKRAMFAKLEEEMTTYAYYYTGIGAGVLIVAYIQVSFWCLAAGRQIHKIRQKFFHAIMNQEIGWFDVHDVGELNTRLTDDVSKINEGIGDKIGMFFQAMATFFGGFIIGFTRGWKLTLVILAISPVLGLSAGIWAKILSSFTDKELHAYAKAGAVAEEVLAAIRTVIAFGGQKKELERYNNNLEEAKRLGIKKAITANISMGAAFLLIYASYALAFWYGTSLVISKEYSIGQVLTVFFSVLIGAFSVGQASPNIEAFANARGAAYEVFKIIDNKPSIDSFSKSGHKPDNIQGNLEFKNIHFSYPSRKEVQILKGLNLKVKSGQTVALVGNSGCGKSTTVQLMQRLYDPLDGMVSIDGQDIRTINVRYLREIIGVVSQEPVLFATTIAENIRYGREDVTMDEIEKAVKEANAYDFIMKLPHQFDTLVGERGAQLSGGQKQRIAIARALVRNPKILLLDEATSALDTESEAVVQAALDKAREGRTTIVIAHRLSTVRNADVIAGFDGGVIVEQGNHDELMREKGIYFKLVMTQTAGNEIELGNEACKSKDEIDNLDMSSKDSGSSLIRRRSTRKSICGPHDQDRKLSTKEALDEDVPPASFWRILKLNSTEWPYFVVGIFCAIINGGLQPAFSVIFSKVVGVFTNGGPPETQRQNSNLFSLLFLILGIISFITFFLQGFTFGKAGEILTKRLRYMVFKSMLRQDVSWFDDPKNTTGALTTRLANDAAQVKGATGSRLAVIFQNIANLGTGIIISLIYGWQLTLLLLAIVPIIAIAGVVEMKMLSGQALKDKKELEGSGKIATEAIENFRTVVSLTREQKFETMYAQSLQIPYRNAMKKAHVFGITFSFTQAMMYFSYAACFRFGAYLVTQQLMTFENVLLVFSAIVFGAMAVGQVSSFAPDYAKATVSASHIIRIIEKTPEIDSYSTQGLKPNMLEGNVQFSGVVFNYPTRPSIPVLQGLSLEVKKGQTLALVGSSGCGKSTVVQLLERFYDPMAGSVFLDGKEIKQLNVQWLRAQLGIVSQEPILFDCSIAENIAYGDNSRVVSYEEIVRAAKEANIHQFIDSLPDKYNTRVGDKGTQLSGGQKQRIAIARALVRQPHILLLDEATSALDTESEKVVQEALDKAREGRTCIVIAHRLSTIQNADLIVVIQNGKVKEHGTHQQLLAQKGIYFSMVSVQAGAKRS

human ABCB1 = details: ref Weidner et al., 2015; cited from earlier work
Abcb1a/b [6] = biological target: T1, Abcb1a/b; type: in vivo; details: wild-type and Abcg2^(-/-) mice, microdose
[7] = type: in vivo, mice
Summary of the method: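 Female FVB wild-type mice under isoflurane had 60-min dynamic PET after tail-vein injection of radiotracer mixed with test compound (10 mg/kg) or its vehicle (4 mL/kg), versus radiotracer alone. Liver and kidney kuptake came from an integration plot over 0.3–3.5 min. kurine and kbile came from 4.5–45 min data, with biliary activity taken as gallbladder + duodenum + intestine. Extraction ratio = kuptake divided by assumed blood flow (liver 1.0, kidney 4.1 mL/min/g).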

Abcg2 = biological target: T2, Abcg2 (Mus musculus, UniProt Q7TMS5); type: in vivo; details: Abcg2^(-/-) and Abcb1a/b^(-/-)Abcg2^(-/-) mice, microdose
T2 sequence (Q7TMS5 1-657): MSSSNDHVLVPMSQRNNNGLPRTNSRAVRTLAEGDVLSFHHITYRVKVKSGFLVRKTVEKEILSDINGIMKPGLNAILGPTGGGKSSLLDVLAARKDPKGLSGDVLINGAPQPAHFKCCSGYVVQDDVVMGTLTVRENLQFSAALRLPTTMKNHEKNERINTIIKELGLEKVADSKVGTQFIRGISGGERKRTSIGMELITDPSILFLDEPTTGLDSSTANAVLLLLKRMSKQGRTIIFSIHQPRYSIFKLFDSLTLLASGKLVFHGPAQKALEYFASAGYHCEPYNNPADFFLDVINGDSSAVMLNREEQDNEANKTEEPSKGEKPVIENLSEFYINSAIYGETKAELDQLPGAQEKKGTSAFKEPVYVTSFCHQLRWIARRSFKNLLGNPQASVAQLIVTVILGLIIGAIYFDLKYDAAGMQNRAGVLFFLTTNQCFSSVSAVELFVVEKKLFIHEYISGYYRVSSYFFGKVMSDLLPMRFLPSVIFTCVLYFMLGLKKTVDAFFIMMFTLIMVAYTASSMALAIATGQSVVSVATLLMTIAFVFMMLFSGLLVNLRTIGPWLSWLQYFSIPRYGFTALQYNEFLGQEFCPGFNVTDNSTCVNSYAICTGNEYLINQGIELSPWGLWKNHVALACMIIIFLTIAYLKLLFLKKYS
Summary of the method: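 Female FVB Abcg2(-/-), Abcb1a/b(-/-)Abcg2(-/-) and wild-type mice, 7–8 weeks old, under isoflurane, had 60-min dynamic PET started with a tail-vein i.v. microdose of radiotracer (26.6 ± 10.5 MBq, 0.1 mL). The kidney-to-urine rate constant kurine was derived from 4.5–45 min data, given as mean ± S.D. Knockouts were compared with wild-type by one-way ANOVA with Tukey's test.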

[8] = radio-TLC analysis of radiolabeled metabolites in tissues and fluids; type: in vivo, mice; details: 20 min after i.v. injection
Summary of the method: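 Female FVB wild-type and Abcb1a/b(-/-)Abcg2(-/-) mice, 7–8 weeks old, under isoflurane, given radiotracer i.v. (28.4 ± 4.1 MBq, 0.1 mL). At 20 min, blood was drawn from the retro-orbital sinus and the animals were killed. Plasma, liver, kidneys, brain, bile and urine were collected. Tissues were homogenised, proteins precipitated with acetonitrile, then spun at 12,000 g, 5 min, 4°C. Percent unchanged radiotracer was determined by radio-TLC.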

[9] = wild-type mice, microdose i.v., integration plot 0.3-3.5 min

Question: With polyethylene glycol 300 [PEG300] as the compound, how does the “inhibition of ABCB1 activity” value (ABCB1; 20% v/v, Caco-2 and MDR1-MDCK cell monolayers) read?
Answer: almost complete in vitro inhibition

Question: With polysorbate 80 as the compound, how does the “inhibition of ABCB1 activity” value (ABCB1; 0.05% w/v, Caco-2 cells) read?
Answer: only partially inhibited

Question: With COc1ccc2c3c([nH]c2c1)[C@H](CC(C)C)N1C(=O)[C@H](CCC(=O)OC(C)(C)C)NC(=O)[C@@H]1C3 [Ko143, (3S,6S,12aS)-1,2,3,4,6,7,12,12a-octahydro-9-methoxy-6-(2-methylpropyl)-1,4-dioxopyrazino[1’,2’:1,6]pyrido[3,4-b]indole-3-propanoic acid 1,1-dimethylethyl ester] as the compound, how does the tolerability [1] read?
Answer: well tolerated

Question: What about the concentration at 1 h [2] of the same compound?
Answer: 12 nM

Question: And the plasma concentration [3]?
Answer: 420 nM

Question: What about the “unbound fraction in plasma” value [4] of the same compound?
Answer: 0.0293

Question: What about the “brain concentrations, fold higher than in Abcg2^(-/-) mice” value (Abcb1a/b [5]) of the same compound?
Answer: about 3 fold

Question: And the “effect on human ABCB1 ATPase activity” value (human ABCB1)?
Answer: stimulated

Question: Which results are given for CC(C)C[C@H]1c2[nH]c3cc(O[11CH3])ccc3c2C[C@H]2C(=O)N[C@@H](CCC(=O)OC(C)(C)C)C(=O)N21 [[^11C]Ko143]?
Answer: brain concentration-time curves, fold lower than in Abcb1a/b^(-/-) and Abcb1a/b^(-/-)Abcg2^(-/-) mice (Abcb1a/b [6]): approximately 2 fold; kbile, fold lower than with [^11C]Ko143 alone ([7]; wild-type mice co-injected with Ko143 vehicle): 2.4 fold; kbile, fold lower than with [^11C]Ko143 alone ([7]; wild-type mice co-injected with unlabeled Ko143 (10 mg/kg)): 1.9 fold; kurine ([7]; wild-type mice co-injected with unlabeled Ko143 (10 mg/kg) or Ko143 vehicle): almost decreased to zero; mean kuptake, kidney [7, 9]: 0.262 mL/min/g tissue; mean kuptake, liver [7, 9]: 0.689 mL/min/g tissue; kurine compared with wild-type mice (Abcg2): significantly lower; Percentage of unchanged radiotracer, Bile ([8]; Abcb1a/b^(-/-)Abcg2^(-/-) mice): 1.5 ± 1.0%; Percentage of unchanged radiotracer, Brain ([8]; Abcb1a/b^(-/-)Abcg2^(-/-) mice): 73.2 ± 2.4 ^a %; Percentage of unchanged radiotracer, Kidney ([8]; Abcb1a/b^(-/-)Abcg2^(-/-) mice): 21.6 ± 2.0%; Percentage of unchanged radiotracer, Liver ([8]; Abcb1a/b^(-/-)Abcg2^(-/-) mice): 16.0 ± 1.8%; Percentage of unchanged radiotracer, Plasma ([8]; Abcb1a/b^(-/-)Abcg2^(-/-) mice): 34.7 ± 0.4%; Percentage of unchanged radiotracer, Bile ([8]; wild-type mice): 15.2 ± 21.0%; Percentage of unchanged radiotracer, Brain ([8]; wild-type mice): 51.5 ± 13.9%; Percentage of unchanged radiotracer, Kidney ([8]; wild-type mice): 35.6 ± 9.6%; Percentage of unchanged radiotracer, Liver ([8]; wild-type mice): 17.4 ± 2.7%; Percentage of unchanged radiotracer, Plasma ([8]; wild-type mice): 36.0 ± 1.5%
